Results from ChEMBL document CHEMBL1153568, “Synthesis and anticonvulsant activity of N-(2-hydroxyethyl) cinnamamide derivatives” (Eur J Med Chem, 2009).
Active and inactive are the calls of the source.

Key:
Mus musculus [1] = assay: Anticonvulsant activity in Kunming mouse assessed as protection against maximal electroshock-induced seizures at 100 mg/kg, ip after 4 hrs; type: functional, organism-based; parameters: dose 100 mg/kg
How it was run: (§1)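 Maximal electroshock test in mice, five per group, dosed i.p. with suspension in 1:19 DMSO/saline plus 0.5% methylcellulose; seizures evoked at 0.5 h or 4 h after dosing. Protection defined as abolition of hind leg tonic maximal extension; scored as number protected/number tested.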

Mus musculus [2] = assay: Anticonvulsant activity in ip dosed Kunming mouse assessed as protection against maximal electroshock-induced seizures; type: functional
How it was run: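 Phase II quantification: mice (ten per dose) dosed i.p. with compound suspended in 1:19 DMSO/saline, 0.5% methylcellulose; MES given 30 min later, protection being abolition of hind leg tonic extension. ED50, dose protecting 50% of animals, reported with 95% confidence limits.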

[3] = Neurotoxicity in ip dosed Kunming mouse by rotarod test; type: toxicity, organism-based; settings: in vivo
Mus musculus [4] = assay: Protective index, ratio of TD50 for neurotoxicity to ED50 for anticonvulsant activity in ip dosed Kunming mouse; type: functional
Mus musculus [5] = assay: Anticonvulsant activity in Kunming mouse assessed as protection against maximal electroshock-induced seizures at 30 mg/kg, ip after 30 mins; type: functional, organism-based; parameters: dose 30 mg/kg; how it was run: as §1
Mus musculus [6] = assay: Anticonvulsant activity in Kunming mouse assessed as protection against maximal electroshock-induced seizures at 30 mg/kg, ip after 4 hrs; type: functional, organism-based; parameters: dose 30 mg/kg; how it was run: as §1
Mus musculus [7] = assay: Anticonvulsant activity against subcutaneous pentylenetetrazole-induced seizures in Kunming mouse assessed as clonic seizures of at 50 mg/kg, ip after 0.5 hrs; type: functional
How it was run: (§2)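 Test agent given i.p. (suspension in 1:19 DMSO/saline, 0.5% methylcellulose); 30 min later PTZ 85 mg/kg in saline given sc. Animals kept in individual cages, watched 30 min; clonic seizures, tonic seizures and deaths counted, expressed as percent.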

Mus musculus [8] = assay: Anticonvulsant activity against subcutaneous pentylenetetrazole-induced seizures in Kunming mouse assessed as tonic seizures of at 50 mg/kg, ip after 0.5 hrs; type: functional; how it was run: as §2
Mus musculus [9] = assay: Toxicity in Kunming mouse assessed as subcutaneous pentylenetetrazole-induced lethality at 50 mg/kg, ip after 0.5 hrs; type: organism-based; parameters: dose 50 mg/kg; settings: in vivo, sc
How it was run: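 Test article at 50 mg/kg i.p. in 1:19 (vol/vol) DMSO/saline with 0.5% methylcellulose. After 30 min, pentylenetetrazole at 85 mg/kg in saline was given sc. Animals were caged individually and watched for 30 min, with clonic and tonic seizures and deaths counted.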

Mus musculus [10] = assay: Anticonvulsant activity against 3-mercaptopropionic acid-induced seizures in Kunming mouse assessed as clonic seizures of at 50 mg/kg, ip after 0.5 hrs; type: functional; settings: route intraperitoneal
How it was run: (§3)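 Mice given test agent i.p. as suspension in 1:19 DMSO/saline with 0.5% methylcellulose; 30 min later 60 mg/kg 3-mercaptopropionic acid in saline injected sc. Latency and duration of convulsions, latency and percentage lethality recorded over 1 h after convulsant; clonic and tonic seizure incidence reported as percent of animals.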

Mus musculus [11] = assay: Anticonvulsant activity against 3-mercaptopropionic acid-induced seizures in Kunming mouse assessed as tonic seizures of at 50 mg/kg, ip after 0.5 hrs; type: functional; settings: route intraperitoneal; how it was run: as §3
Mus musculus [12] = assay: Toxicity in Kunming mouse assessed as 3-mercaptopropionic acid-induced lethality at 50 mg/kg, ip after 0.5 hrs; type: organism-based; parameters: dose 50 mg/kg, route intraperitoneal; settings: in vivo
How it was run: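 Compound given i.p. at 50 mg/kg as a suspension in 1:19 (vol/vol) DMSO/saline (0.9% NaCl) with 0.5% methylcellulose. At 30 min, 3-mercaptopropionic acid at 60 mg/kg in saline was injected sc. Convulsion latency and duration, and the latency and percentage of lethality, were recorded over the following 1 h.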

Mus musculus [13] = assay: Anticonvulsant activity against thiosemicarbazide-induced seizures in Kunming mouse assessed as clonic seizures of at 50 mg/kg, ip after 2.5 hrs; type: functional; settings: route intraperitoneal
Mus musculus [14] = assay: Anticonvulsant activity against thiosemicarbazide-induced seizures in Kunming mouse assessed as tonic seizures of at 50 mg/kg, ip after 2.5 hrs; type: functional; settings: route intraperitoneal
Mus musculus [15] = assay: Toxicity in Kunming mouse assessed as thiosemicarbazide-induced lethality at 50 mg/kg, ip after 2.5 hrs; type: organism-based; parameters: dose 50 mg/kg, route intraperitoneal; settings: in vivo
Mus musculus [16] = assay: Anticonvulsant activity in Kunming mouse assessed as protection against maximal electroshock-induced seizures at 300 mg/kg, ip after 4 hrs; type: functional, organism-based; parameters: dose 300 mg/kg; how it was run: as §1
Mus musculus [17] = assay: Anticonvulsant activity against isoniazid-induced seizures in Kunming mouse assessed as clonic seizures of at 50 mg/kg, ip after 0.5 hrs; type: functional; settings: route intraperitoneal
How it was run: (§4)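 Compounds suspended in 1:19 DMSO/saline containing 0.5% methylcellulose and given i.p.; after 30 min mice received isoniazid 250 mg/kg i.p., a dose convulsing 100% of animals. Each mouse housed singly and observed 1 h; percent of animals with clonic and tonic seizures, and lethality, recorded.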

Mus musculus [18] = assay: Anticonvulsant activity against isoniazid-induced seizures in Kunming mouse assessed as tonic seizures of at 50 mg/kg, ip after 0.5 hrs; type: functional; settings: route intraperitoneal; how it was run: as §4
Mus musculus [19] = assay: Toxicity in Kunming mouse assessed as isoniazid-induced lethality at 50 mg/kg, ip after 0.5 hrs; type: organism-based; parameters: dose 50 mg/kg, route intraperitoneal; settings: in vivo
How it was run: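 Mice were dosed i.p. at 50 mg/kg with a suspension in 1:19 (vol/vol) DMSO/saline containing 0.5% methylcellulose. Isoniazid (250 mg/kg, i.p.) was given 30 min later. Mice were then housed singly and observed for 1 h, scoring clonic seizures, tonic seizures and deaths.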

Mus musculus [20] = assay: Anticonvulsant activity in Kunming mouse assessed as protection against maximal electroshock-induced seizures at 100 mg/kg, ip after 30 mins; type: functional, organism-based; parameters: dose 100 mg/kg; how it was run: as §1

For `O=C(/C=C/c1ccc(Br)cc1)NCCO`, the Activity (Mus musculus [1]) was “inactive”, the ED50 (Mus musculus [2]) was 76 mg/kg and the TD50 [3] was 98.3 mg/kg. For the same compound, the “Ratio TD50/ED50” value (Mus musculus [4]) was 1.3.

For `O=C(/C=C/c1ccccc1Br)NCCO`, the Activity (Mus musculus [1]) was “inactive”, the ED50 (Mus musculus [2]) was 68.2 mg/kg and the TD50 [3] was 228 mg/kg. For the same compound, the “Ratio TD50/ED50” value (Mus musculus [4]) was 3.3.

In the case of `O=C(/C=C/c1cccc(F)c1)NCCO`, the Activity (Mus musculus [5]) is reported as “Active”, the Activity (Mus musculus [6]) is reported as “inactive” and the ED50 (Mus musculus [2]) is reported as 17 mg/kg. The TD50 [3] was 211 mg/kg, the “Ratio TD50/ED50” value (Mus musculus [4]) was 12.4 and the Activity (Mus musculus [7]) was 100%. For the same compound, the Activity (Mus musculus [8]) was 40%, the Activity (Mus musculus [9]) was 20% and the Activity (Mus musculus [10]) was 100%. For the same compound, the Activity (Mus musculus [11]) was 30%, the Activity (Mus musculus [12]) was 50% and the Activity (Mus musculus [13]) was 100%. For the same compound, the Activity (Mus musculus [14]) was 50% and the Activity (Mus musculus [15]) was 40%.

With `O=C(NCCO)c1ccccc1` the Activity (Mus musculus [16]) was “inactive”.

Compound `NC(=O)N1c2ccccc2C=Cc2ccccc21` [CARBAMAZEPINE] has an ED50 (Mus musculus [2]) of 8.8 mg/kg, an Activity (Mus musculus [7]) of 100% and an Activity (Mus musculus [8]) of 0%. For the same compound, the Activity (Mus musculus [9]) was 10%, the Activity (Mus musculus [17]) was 50% and the Activity (Mus musculus [10]) was 100%. For the same compound, the Activity (Mus musculus [18]) was 0%, the Activity (Mus musculus [19]) was 0% and the Activity (Mus musculus [11]) was 0%. It also gave an Activity (Mus musculus [13]) of 100%, an Activity (Mus musculus [14]) of 0% and an Activity (Mus musculus [15]) of 20%.

In the case of `O=C(/C=C/c1ccc2c(c1)OCO2)NCCO`, the Activity (Mus musculus [6]) is reported as “inactive”, the ED50 (Mus musculus [2]) is reported as 32.4 mg/kg and the TD50 [3] is reported as 105 mg/kg. For the same compound, the “Ratio TD50/ED50” value (Mus musculus [4]) was 3.3.

In the case of `O=C(/C=C/c1cccc(Cl)c1)NCCO`, the Activity (Mus musculus [6]) is reported as “inactive”, the ED50 (Mus musculus [2]) is reported as 25 mg/kg and the TD50 [3] is reported as 127 mg/kg. For the same compound, the “Ratio TD50/ED50” value (Mus musculus [4]) was 5.1 and the Activity (Mus musculus [19]) was 20%.

In the case of `O=C(Cc1ccccc1)NCCO`, the Activity (Mus musculus [16]) is reported as “inactive”.

In the case of `O=C(/C=C/c1ccccc1)NCCO` [IDROCILAMIDE], the Activity (Mus musculus [6]) is reported as “inactive”, the ED50 (Mus musculus [2]) is reported as 17.7 mg/kg and the TD50 [3] is reported as 155 mg/kg. For the same compound, the “Ratio TD50/ED50” value (Mus musculus [4]) was 8.8, the Activity (Mus musculus [7]) was 100% and the Activity (Mus musculus [8]) was 20%. It also gave an Activity (Mus musculus [9]) of 10%, an Activity (Mus musculus [17]) of 100% and an Activity (Mus musculus [10]) of 100%. It also gave an Activity (Mus musculus [18]) of 70%, an Activity (Mus musculus [19]) of 20% and an Activity (Mus musculus [11]) of 10%. For the same compound, the Activity (Mus musculus [12]) was 10%, the Activity (Mus musculus [13]) was 100% and the Activity (Mus musculus [14]) was 40%. It also gave an Activity (Mus musculus [15]) of 30%.

For `COc1ccc(/C=C/C(=O)NCCO)cc1`, the Activity (Mus musculus [1]) was “inactive”.

With `CN(C)c1ccc(/C=C/C(=O)NCCO)cc1` the Activity (Mus musculus [1]) was “inactive”, the ED50 (Mus musculus [2]) was 66.1 mg/kg and the TD50 [3] was 304 mg/kg. The “Ratio TD50/ED50” value (Mus musculus [4]) was 4.6.

For `Cc1ccc(/C=C/C(=O)NCCO)cc1`, the Activity (Mus musculus [1]) was “inactive”.

In the case of `O=C(/C=C/c1ccccc1Cl)NCCO`, the Activity (Mus musculus [20]) is reported as “Active”, the Activity (Mus musculus [1]) is reported as “inactive” and the ED50 (Mus musculus [2]) is reported as 59 mg/kg. For the same compound, the TD50 [3] was 152 mg/kg and the “Ratio TD50/ED50” value (Mus musculus [4]) was 2.6.

In the case of `O=C(/C=C/c1ccccc1F)NCCO`, the Activity (Mus musculus [6]) is reported as “inactive”, the ED50 (Mus musculus [2]) is reported as 35.3 mg/kg and the TD50 [3] is reported as 219 mg/kg. The “Ratio TD50/ED50” value (Mus musculus [4]) was 6.2.

For `O=C(/C=C/c1ccc(Cl)cc1)NCCO`, the Activity (Mus musculus [1]) was “inactive”, the ED50 (Mus musculus [2]) was 73.4 mg/kg and the TD50 [3] was 98.4 mg/kg. The “Ratio TD50/ED50” value (Mus musculus [4]) was 1.3.

With `O=C(/C=C/c1ccc(Cl)cc1Cl)NCCO` the Activity (Mus musculus [16]) was “inactive”.

For `O=C(/C=C/c1ccc(F)cc1)NCCO`, the Activity (Mus musculus [20]) was “Active”, the Activity (Mus musculus [1]) was “inactive” and the ED50 (Mus musculus [2]) was 45.6 mg/kg. The TD50 [3] was 98.3 mg/kg and the “Ratio TD50/ED50” value (Mus musculus [4]) was 2.2.

In the case of `O=C(CCc1ccccc1)NCCO`, the Activity (Mus musculus [16]) is reported as “inactive”.
